From ChEMBL document CHEMBL1828575, “Design, synthesis and antiproliferative activities of biarylolefins based on polyhydroxylated and carbohydrate scaffolds” (Eur J Med Chem, 2011)

Experiments:
Assay type in all cases: functional
LOX IMVI = assay: Antitumor activity against human LOXIMVI cells after 48 hrs by SRB assay
Procedure, shortened: (§1)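 NCI60 panel in RPMI 1640 with 5% FBS and 2 mM L-glutamine. Cells were plated at 5000–40,000/well by doubling time, held 24 h, then time-zero plates were TCA-fixed. Five concentrations (10-fold or half-log dilutions of DMSO stocks) were applied for 48 h at 37 °C, 5% CO2. Cells were fixed with cold TCA (10% final adherent, 16% suspension) and stained with 0.4% SRB. Bound dye was dissolved in 10 mM Tris and read at 515 nm. GI50, TGI and LC50 were calculated per line.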

MDA-MB-468 = assay: Antitumor activity against human MDA-MB-468 cells after 48 hrs by SRB assay; conditions: MDA-MB-468, 48 h; procedure, shortened: as §1
SR [1] = assay: Cytotoxicity against human SR cells assessed as cellular growth at 10 uM after 48 hrs by SRB assay
Procedure, shortened: (§2)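 NCI-60 panel lines grown in RPMI 1640 with 5% FBS and 2 mM L-glutamine. Plated at 5000–40,000 cells/well and preincubated 24 h at 37 °C, 5% CO₂, with time-zero plates fixed in TCA. Compounds, dissolved in DMSO and diluted in medium, were applied for 48 h. Cells were TCA-fixed (10% final for adherent, 16% for suspension) and stained with 0.4% SRB in 1% acetic acid. Dye was solubilised in 10 mM Tris base and read at 515 nm; growth was expressed as a percentage of untreated control.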

[2] = Cytotoxicity against human NCI60 cells assessed as cellular growth at 10 uM after 48 hrs by SRB assay relative to untreated control; procedure, shortened: as §2
SK-MEL-5 = assay: Antitumor activity against human SK-MEL-5 cells after 48 hrs by SRB assay; conditions: SK-MEL-5, 48 h
Procedure, shortened: (§3)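 NCI60 panel cells grown in RPMI 1640 with 5% FBS and 2 mM L-glutamine, plated at 5000–40,000 cells/well and preincubated 24 h at 37 °C, 5% CO₂. Compound was added from DMSO at five concentrations, 10-fold or 1/2 log dilutions, then incubated 48 h.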

K562 = assay: Cytotoxicity against human K562 cells assessed as cellular growth at 10 uM after 48 hrs by SRB assay
Procedure, shortened: (§4)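 NCI60 single-dose screen of cells in RPMI 1640 with 5% FBS and 2 mM L-glutamine, preincubated 24 h at 37 °C, 5% CO₂. Cells were then exposed 48 h to compound added from DMSO stock. TCA-fixed, stained with 0.4% SRB in 1% acetic acid, dye solubilised in 10 mM Tris base and read at 515 nm. Growth is given as percent of untreated control.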

BT-549 = assay: Cytotoxicity against human BT549 cells assessed as cellular growth at 10 uM after 48 hrs by SRB assay; procedure, shortened: as §4
TK-10 = assay: Antitumor activity against human TK10 cells after 48 hrs by SRB assay; conditions: TK-10, 48 h; procedure, shortened: as §3
NCI-H322M [3] = assay: Cytotoxicity against human NCI-H322M cells assessed as cellular growth at 10 uM after 48 hrs by SRB assay; procedure, shortened: as §2
COLO 205 = assay: Antitumor activity against human COLO205 cells after 48 hrs by SRB assay; conditions: COLO 205, 48 h; procedure, shortened: as §1
NCI-H322M [4] = assay: Antitumor activity against human NCI-H322M cells after 48 hrs by SRB assay; procedure, shortened: as §1
KM12 = assay: Antitumor activity against human KM12 cells after 48 hrs by SRB assay; conditions: KM12, 48 h; procedure, shortened: as §1
HL-60(TB) = assay: Cytotoxicity against human HL-60(TB) cells assessed as cellular growth at 10 uM after 48 hrs by SRB assay
SR [5] = assay: Antitumor activity against human SR cells after 48 hrs by SRB assay; procedure, shortened: as §3
DU-145 [6] = assay: Antitumor activity against human DU145 cells after 48 hrs by SRB assay; conditions: DU-145, 48 h; procedure, shortened: as §1
OVCAR-5 = assay: Cytotoxicity against human OVCAR5 cells assessed as cellular growth at 10 uM after 48 hrs by SRB assay; procedure, shortened: as §2
MOLT-4 = assay: Antitumor activity against human MOLT4 cells after 48 hrs by SRB assay; conditions: MOLT-4, 48 h; procedure, shortened: as §1
CAKI-1 = assay: Antitumor activity against human Caki1 cells after 48 hrs by SRB assay; conditions: CAKI-1, 48 h; procedure, shortened: as §1
OVCAR-8 = assay: Antitumor activity against human OVCAR8 cells after 48 hrs by SRB assay; conditions: OVCAR-8, 48 h; procedure, shortened: as §1
U-251 = assay: Antitumor activity against human U251 cells after 48 hrs by SRB assay; conditions: U-251, 48 h; procedure, shortened: as §3
HOP-62 = assay: Antitumor activity against human HOP62 cells after 48 hrs by SRB assay; conditions: HOP-62, 48 h; procedure, shortened: as §1
A549 = assay: Cytotoxicity against human A549 cells assessed as cellular growth at 10 uM after 48 hrs by SRB assay; procedure, shortened: as §4
DU-145 [7] = assay: Cytotoxicity against human DU145 cells assessed as cellular growth at 10 uM after 48 hrs by SRB assay; procedure, shortened: as §4
[8] = read-out: LC50 (the source's name)
[9] = read-out: pLC50 (the source's name) (converted)

COc1cc(/C(=C2\O[C@@H]([C@H]3COC(C)(C)O3)[C@H]3OC(C)(C)O[C@@H]23)c2ccc3ccccc3c2)cc(OC)c1OC
GI50 (LOX IMVI): 3.39 µM | TGI (LOX IMVI): 19.8 µM | CC50 (LOX IMVI; [8]): > 100 µM | GI50 (MDA-MB-468; read-out: GI50): 4.02 µM | CC50 (MDA-MB-468; [8]): > 100 µM | TGI (MDA-MB-468; read-out: TGI): 21.1 µM | GI50 (MDA-MB-468; read-out: pGI50 (converted)): 3.98 µM | CC50 (MDA-MB-468; [9]): > 100 µM | TGI (MDA-MB-468; read-out: pTGI (converted)): 20.9 µM | Activity (SR [1]): 51.36% | Activity [2]: 30% | GI50 (SK-MEL-5): 4.07 µM | LC50 (SK-MEL-5): 51.4 µM | TGI (SK-MEL-5): 15.4 µM | Activity (K562): 28.12% | Activity (BT-549): 22.16% | GI50 (TK-10; read-out: GI50): 3.2 µM | CC50 (TK-10; [8]): > 100 µM | TGI (TK-10; read-out: TGI): 7.2 µM | GI50 (TK-10; read-out: pGI50 (converted)): 3.16 µM | CC50 (TK-10; [9]): > 100 µM | TGI (TK-10; read-out: pTGI (converted)): 7.24 µM | Activity (NCI-H322M [3]): 55.06% | GI50 (COLO 205; read-out: GI50): 6.97 µM | CC50 (COLO 205; [8]): > 100 µM | TGI (COLO 205; read-out: TGI): > 100 µM | GI50 (COLO 205; read-out: pGI50 (converted)): 6.92 µM | CC50 (COLO 205; [9]): > 100 µM | TGI (COLO 205; read-out: pTGI (converted)): > 100 µM | GI50 (NCI-H322M [4]; read-out: GI50): 6.74 µM | CC50 (NCI-H322M [4]; [8]): > 100 µM | TGI (NCI-H322M [4]; read-out: TGI): > 100 µM | GI50 (NCI-H322M [4]; read-out: pGI50 (converted)): 5.75 µM | CC50 (NCI-H322M [4]; [9]): > 100 µM | TGI (NCI-H322M [4]; read-out: pTGI): > 100 µM | GI50 (KM12): 6 µM | LC50 (KM12): > 100 µM | TGI (KM12): > 100 µM | Activity (HL-60(TB)): 59.17% | GI50 (SR [5]; read-out: GI50): > 100 µM | CC50 (SR [5]; [8]): > 100 µM | TGI (SR [5]; read-out: TGI): > 100 µM | GI50 (SR [5]; read-out: pGI50 (converted)): 100 µM | CC50 (SR [5]; [9]): > 100 µM | TGI (SR [5]; read-out: pTGI): > 100 µM | GI50 (DU-145 [6]; read-out: GI50): 4.33 µM | CC50 (DU-145 [6]; [8]): > 100 µM | TGI (DU-145 [6]; read-out: TGI): > 100 µM | GI50 (DU-145 [6]; read-out: pGI50 (converted)): 4.37 µM | CC50 (DU-145 [6]; [9]): > 100 µM | TGI (DU-145 [6]; read-out: pTGI (converted)): > 100 µM | Activity (OVCAR-5): 38.17% | LC50 (concentration killing 50% of cells) (MOLT-4): > 100 µM | GI50 (MOLT-4; read-out: GI50): > 100 µM | TGI (MOLT-4; read-out: TGI): > 100 µM | GI50 (MOLT-4; read-out: pGI50 (converted)): 100 µM | CC50 (MOLT-4; [9]): > 100 µM | TGI (MOLT-4; read-out: pTGI): > 100 µM | GI50 (CAKI-1; read-out: GI50): 4.54 µM | CC50 (CAKI-1; [8]): > 100 µM | TGI (CAKI-1; read-out: TGI): > 100 µM | GI50 (CAKI-1; read-out: pGI50 (converted)): 3.63 µM | CC50 (CAKI-1; [9]): > 100 µM | TGI (CAKI-1; read-out: pTGI (converted)): > 100 µM | GI50 (OVCAR-8; read-out: GI50): 3.69 µM | CC50 (OVCAR-8; [8]): > 100 µM | TGI (OVCAR-8; read-out: TGI): > 100 µM | GI50 (OVCAR-8; read-out: pGI50 (converted)): 4.37 µM | CC50 (OVCAR-8; [9]): > 100 µM | TGI (OVCAR-8; read-out: pTGI): > 100 µM | GI50 (U-251): 3.12 µM | TGI (U-251): 11.8 µM | CC50 (U-251; [8]): > 100 µM | GI50 (HOP-62): 9.78 µM | TGI (HOP-62): 31.4 µM | CC50 (HOP-62; [8]): 99.8 µM | Activity (A549): -9.4% | Activity (DU-145 [7]): 2.86%
